Reference: the EternaBench riboswitch data

Test system: MS2 coat protein
Assay: apparent Kd, MS2 coat protein; higher = weaker binding; RNA-MaP array; FMN 200 µM where present
In short: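 Green signal from SNAP-549-labelled MS2 coat protein was normalised to red-channel RNA signal and to the median Fmax of control clusters. The protein was titrated from 0.7 or 1.5 nM, doubling to 3 µM, without and then with constant ligand, over designs transcribed by stalled E. coli RNA polymerase on Illumina sequencing-chip clusters, in 100 mM Tris-HCl pH 7.5, 80 mM KCl, 4 mM MgCl2, BSA, DTT, yeast tRNA and Tween-20. The apparent Kd is the median of filtered per-cluster binding-curve fits.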

[1] = designed as: OFF switch for flavin mononucleotide, no ligand
[2] = ligand present: flavin mononucleotide, designed as: OFF switch for flavin mononucleotide
[3] = designed as: ON switch for flavin mononucleotide, no ligand
[4] = ligand present: flavin mononucleotide, designed as: ON switch for flavin mononucleotide

| Sequence | apparent Kd [1] | apparent Kd [2] | apparent Kd [3] | apparent Kd [4] |
| --- | --- | --- | --- | --- |
| UGAACUAUGUAGAAGGCCCAUAUUUAUAUAUAGGGAGGAUAUACAUGAGGAUCACCCAUGUAAAGAGCAAGAGGACUUGUCAGA | 0.0142 µM | 0.0373 µM | – | – |
| GUAAAUCAUGUAGGAUAUGCAUGGCGAAGCUACGCAGAAGGACAUGAGGAUCACCCAUGUUCUGGCUACCGGAUACGGUGGCAA | 0.0211 µM | 0.0876 µM | – | – |
| UUUAUUAAUUAGAAGGCUUGAUGAAUUACAAUAGACAUGAGGAUCACCCAUGUGUAUUCAUGUCAAGAGGAUAUAGUCAUAUAU | – | – | 0.0113 µM | 0.00638 µM |
| AUUUGACAUGAGGAUCACCCAUGUGAGGAUAUCGUUAUUUACUUUGUUUAUAGUAUCUCGAGAAGGCACAUUUG | 0.0633 µM | 0.22 µM | – | – |
| UGAUAGGAUAAAGGAUAUACGUGCUAGAGAUACUAGCAAAAUUUCCUCACAUGAGGAUCACCCAUGUAGAAGGUUAACCUAUCU | 0.0147 µM | 0.0571 µM | – | – |
| ACUAUACGAGGAUAUGCUGUCAGUACUCCGGAGUUAGUUUGACAUGAGGAUCACCCAUGUAGAAGGCGUUUACU | 0.04 µM | 0.0303 µM | – | – |
| AUAUGUAACUAGGAUAUCAGCAUACUUCAAUGUUGAGAAGGAGUUACAUGAGGAUCACCCAUGUAUCCAACAUG | 0.0405 µM | 0.0286 µM | – | – |
| CUGGAUAGAGGAUAUUGUACUGCUGACAUGAGGAUCACCCAUGUAUGUUAACUCGGCCGUCGAGAAGGCUAACAAG | 0.0377 µM | 0.0179 µM | – | – |
| GGGAGGGAUACAGGAUAUAUGACAUGAGGAUACAUGAGACAUACAAACAUGAGGAUCACCCAUGUAUAGAAGGGUAAGGGAGGG | 0.173 µM | 0.24 µM | – | – |
| GCUGUCGUAUGAGGAUAUGGUCACCUUUGGUGACCAGAAGGCAUGUCAAUAGACAUGAGGAUCACCCAUGUAGUAAAGACAGCA | – | – | 0.391 µM | 0.0394 µM |
| CCGGAUACGGGUAGCCUGACAUGAGGAUCACCCAUGUGAUCCAAGGAUAUGGAUCCUAAUUGGAUCCAGAAGGUGGUUGGCUAC | – | – | 0.682 µM | 0.369 µM |
| ACAGGCUUCGAGAAGGACAUGAGGAUCACCCAUGUGCGUGUGAAGCAGCCGUGAGGCUGCAUCAUGUAGGAUAUCGGAGUCUGG | 0.076 µM | 0.504 µM | – | – |
| UGAACUAUGUAGAAGGCCCUCAUUAAUAUGAAGGGAGGAUAUACAUGAGGAUCACCCAUGUGAAGAGCAAGAGGGUUUAACAGA | 0.0891 µM | 0.479 µM | – | – |
| AUAUAUAUAUCAGGAUAUGGACAGGCCUGUCCGUAUUGAGACAGUAACAUGAGGAUCACCCAUGUCCAGAAGGGAUAUAUAUAU | 0.0515 µM | 0.0592 µM | – | – |
| UUGGAGUACGUAGGAUAUGUAGGAUAUUCCUACAUGAGGAUCACCCAUGUAAGCAUGGAAGAAGGACAGAAGGACGUGCUCCAU | – | – | 0.223 µM | 0.0149 µM |
| CGUGACGACAUAGGAUAUUGUUACAUGAGGAUCACCCAUGUCAACCAUUUAUCUCAAAUUGUUGACAAGAAGGAUGUGGUCACG | – | – | 0.0326 µM | 0.0116 µM |
| CCCAUCAGAGGAUAUACAUGAGGAUCACCCAUGUCAAUCGAACGGGAUGGGAGGUUAGGUAGAAGGUUGUGGAA | 0.0152 µM | 0.0169 µM | – | – |
| AAUUGUAGAACAAUCACUACCAGUCAGGAUAUACAUGAGGAUCACCCAUGUCGUGUCGACAGCAUGUAGAAGGGACGGUUAUAU | 0.0516 µM | 0.115 µM | – | – |
| GAGAAGAGGGAAGGAUAUACAUGAGGAUCACCCAUGUAGAUAGGUAAAAUAGGAAGAAGAAGAAUGUAGAAGGUCCGGUUUGUU | 0.0152 µM | 0.0159 µM | – | – |
| CCGCAAAUGCAGGAUAUCGUAUCGGAAACGAUACGAGAAGGGUAAACAUGAGGAUCACCCAUGUUCCUUAACGG | 0.0179 µM | 0.017 µM | – | – |
| AAACGCGUAGGAUAUACAUGAGGAUCACCCAUGUAUUGGGCUGUUGAUCUUCCUAAGGGUAGAAGGACGGGCAC | 0.0681 µM | 0.119 µM | – | – |
| UUAGCGCGAGGAUAUGCGGUUUGUGCUUUGGGCCCUGGCGUACAUGAGGAUCACCCAUGUAGAAGGCGUGUUGU | 0.0247 µM | 0.0248 µM | – | – |
| UCUCGACAUGAGGAUCACCCAUGUCAGGAUAUUGUAUUAGAGGUUUUUUACCUUAUAACAAGAAGGGAUGUGUG | 0.0229 µM | 0.0268 µM | – | – |
| AUAUGAUUAAGAGGAUAUAUACAACAUGAGGAUCACCCAUGUACCCAUGUAGUAGAAGGUUUGUUUUUAUAUAAUAAUAUAAUU | – | – | 0.0748 µM | 0.0521 µM |

| Sequence | apparent Kd [1] | apparent Kd [2] | apparent Kd [3] | apparent Kd [4] |
| --- | --- | --- | --- | --- |
| GUGUGCAGAGGAUAUACAUAGGAAUAUAAUAUAAUAUAAUUACAUGAGGAUCACCCAUGUAGAAGGCUGAGUGU | 0.0238 µM | 0.0268 µM | – | – |
| GGUUACACAGGAUAUACAUGAGGAUCACCCAUGUCGAGCCGACCCGGAUGCACCUAAAGUAGAAGGGUGAGCUG | 0.0218 µM | 0.0227 µM | – | – |
| AAAAAACAUGAGGAUCACCCAUGUAAGGAUAUCGUGCAGAAAAAAAAAAAAAACUGCACGAGAAGGUACAAGGA | 0.0744 µM | 0.108 µM | – | – |
| GUAAUUUAUAGAGGAUAUUGACAUGAGGAUCACCCAUGUAUUUGGGAGUGUUCACUGAAUUCUUACGAGAAGGCUAUAAAAUAC | 0.307 µM | 0.213 µM | – | – |
| UGUCGGAGCAGAGGAUAUUACAUGAGGAUCACCCAUGUAUGAACCAAUAGCUGGAAACCGCAAUGUAAGAAGGCUGCUCCGACA | 0.104 µM | 0.374 µM | – | – |
| GUUUAGUGAGGAUAUGUGGCAUCGCCCGAGCGCGGUCGGCUACAGAAGGCACAUGAGGAUCACCCAUGUUUCUC | 0.0386 µM | 0.585 µM | – | – |
| GGACGGUUAGUUAGGAUAUGCUCUACCUCGGUAGAGCAGAAGGGACAUGAGGAUCACCCAUGUGAAAACUGUUC | 0.0194 µM | 0.0213 µM | – | – |
| AUAAUUUUAUUUUUCCCAAGAAUCAGAAGGCGUUACAUGAGGAUCACCCAUGUUUUGUAUAGUAACGAGGAUAUGAUAUGGUUA | 0.0152 µM | 0.0147 µM | – | – |
| GCCCUAAGGCGGGCCGACCAUACAUGAGGAUCACCCAUGUCGAGAAGGUGCUCACGGGUGGGUGGCAAGGAUAUCGGGUCGGAU | – | – | 0.0771 µM | 0.0414 µM |
| AUAAAUCAUGUAGGAUAUGCGUGGCGAAGCUAUGCAGAAGGACAUGAGGAUCACCCAUGUCUUUCCGUCUGCGUACAGACGGGA | 0.0309 µM | 0.225 µM | – | – |
| GUGUAGUCAGGAUAUACAUAGGAAGAGAAGAGAAGAUAAGUACAUGAGGAUCACCCAUGUAGAAGGGACAGUGU | 0.0306 µM | 0.0296 µM | – | – |
| GACGGAUGUAUAGGAUAUGCUGAGGAAUACUCAGCAGAAGGAUACAUGAGGAUCACCCAUGUAACCGUCAAUAAUAAUAAUAAU | 0.0157 µM | 0.0299 µM | – | – |
| GUAACUCAUGUAGGAUAUGCAUGGCGAAGCUACGCAGAAGGACAUGAGGAUCACCCAUGUUCUAGCGUCUGAGUACAGAUGCAA | 0.0602 µM | 0.436 µM | – | – |
| UAGAAGUCAGGAUAUGCAUGGCGGGACUUGCGUCGUGGCGUGCAGAAGGGACAUGAGGAUCACCCAUGUAAAGU | 0.0515 µM | 0.0555 µM | – | – |
| UGGUACUAGGGAGGAUAUGGGAAGAUACAUGAGGAUCACCCAUGUUUAAUAAUGCCGAGAGGCAACUAGAAGGCCCUAGUACCU | – | – | 0.253 µM | 0.0139 µM |
| GGAACGCUUGACAUGAGGAUCACCCAUGUUAGAUUGUUAUGUCAGGAUAUAGUCUAGAAACUAGACUAGAAGGGAUAUGUUUCU | – | – | 0.428 µM | 0.0877 µM |
| AUACUCAUGUAAGGAUAUGCAGCCGUUUCGGCUGCAGAAGGUACUAUAAUACAUGAGGAUCACCCAUGUCCCUCGCAUUGCGAG | – | – | 0.657 µM | 0.0859 µM |
| UCGCUGCGAGGAUAUACAUGAGGAUCACCCAUGUACGGGUCCGGGUCUUUGUCGAUUGGUAGAAGGCGCAGUGA | 0.0611 µM | 0.397 µM | – | – |
| GGUCUGAGAGGAUAUACAUGAAAAAAAAAAGUAAGAUCCCUACAUGAGGAUCACCCAUGUAGAAGGCUCUGAUA | 0.0338 µM | 0.0339 µM | – | – |
| CGUCUGUGAGGAUAUGGUAUCGUUUACAUGAGGAUCACCCAUGUUUCAUGGGACUAGAGACUAGAAGGUACUGACG | 1.31 µM | 0.87 µM | – | – |
| GCUAGUAUUGCAGGAUAUUGUGUUUAAGGAUGGCAAGAAGGGCAUUACAUGAGGAUCACCCAUGUUUUCCGUAGUCAUACUAGC | 0.00734 µM | 0.00728 µM | – | – |
| CUUUUGUGAGGAUAUUAGUAGUAAAAAAAUAAAAUUACUACUGAGAAGGCACAUGAGGAUCACCCAUGUUCCUC | 0.0314 µM | 0.213 µM | – | – |
| GGUCCACAUGAGGAUCACCCAUGUUAGGAUAUCUCCCGCCUCCUCACUGGAGACGGACAGAGAAGGAACAUCAA | 0.0236 µM | 0.0747 µM | – | – |
| UCAUAUAUACAAGGAUAUCAAUGAUUUAUAGAUCCUACAUGAGGAUCACCCAUGUUUUUAUAUUUUGAGAAGGUGUAAUGUCUU | – | – | 0.218 µM | 0.254 µM |
